This is an account of results in the array DNA melting data of Ke et al. (doi:10.1101/2024.01.08.574731).

Data set [1] can be described thus: melting temperature; fluorescence melt of hairpins on a sequencing array, two-state fit, raised by 9.35 °C to match UV melts. The settings on record: sodium 0.088 M. A digest of the protocol:
(§1)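 With Cy3 and quencher oligos annealed, library hairpins on a sequenced MiSeq flow cell were imaged for Cy3 fluorescence in 50 mM Na-HEPES pH 8.0, 25 mM NaCl, in 2.5 °C steps up to 60 °C. Melting temperature and folding enthalpy were derived from bootstrapped two-state fits of signals normalised to pre-quench Cy3 and to control constructs. Four replicates were combined by inverse variance, with fitted temperatures raised by 9.35 °C to match UV melts.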

The nature of data set [2]: folding enthalpy; higher = less favourable; fluorescence melt of hairpins on a sequencing array, two-state fit. The settings on record: sodium 0.088 M. A digest of the protocol:
as §1

As for GTGTTCGAAAGAATTCAC ((((((....)))..))), the Tm in data set [1] was determined as 28.8 °C. For the same sequence, the folding enthalpy in data set [2] was -10.3 kcal/mol.

As to GTGTTCGGAAACGAACGC (.(((((....))))).), in data set [1], the Tm is 59.6 °C. The folding enthalpy in data set [2] is -30.3 kcal/mol.

With GTGTTCGGAAACGGATAC ((.(.((....)).).)), the Tm in data set [1] turned out to be 33.6 °C. Further, the folding enthalpy in data set [2] is -25.8 kcal/mol.

With GTGTTCTCGAAAGAGCAC (((..(((....)))))), in data set [1], the Tm was determined as 41.8 °C. The folding enthalpy in data set [2] is -24.7 kcal/mol.

With GTGTTGCGAAAGCACAC (((.(((....)))))), in data set [1], the Tm was 56.3 °C. In addition, in data set [2], the folding enthalpy is -33.8 kcal/mol.

On to GTGTTGCGAAAGCACCAC (((.(((....))).))), for which the Tm in data set [1] amounted to 51.2 °C. Moreover, the folding enthalpy in data set [2] is -30.7 kcal/mol.

Turning to GTGTTGGGAAACCAATAC ((.((((....)))).)), in data set [1], the Tm stood at 45.7 °C. In data set [2], the folding enthalpy was -41.5 kcal/mol.

Turning to GTGTTGGGAAACCAGTAC ((..(((....)))..)), the Tm in data set [1] was 25 °C. In data set [2], the folding enthalpy was -11 kcal/mol.

Regarding GTGTTGGGAAACCGACAC ((((.((....)).)))), the Tm in data set [1] was 53.6 °C. In data set [2], the folding enthalpy was -45.5 kcal/mol.

GTGTTTCGAAAGAACCAC (((.(((....))).))): the Tm in data set [1] worked out at 43 °C. In data set [2], the folding enthalpy is -30.7 kcal/mol.

As for GTGTTTGGAAACAAACGC (.(((((....))))).), in data set [1], the Tm came out at 51 °C. In addition, the folding enthalpy in data set [2] is -32.3 kcal/mol.

In the case of GTTAAACGAAAGTTAAC (((.(((....)))))), in data set [1], the Tm amounted to 34.6 °C. The folding enthalpy in data set [2] is -17.2 kcal/mol.

As to GTTAAACGAAAGTTCAAC (((.(((....))).))), the Tm in data set [1] was 30.3 °C. Moreover, the folding enthalpy in data set [2] was -22.6 kcal/mol.

With GTTAAAGGAAACTTTAGC (.(((((....))))).), in data set [1], the Tm worked out at 27.6 °C. Moreover, the folding enthalpy in data set [2] is -20.6 kcal/mol.

Turning to GTTAACGAAAGTTACAAC ((((((....)))..))), the Tm in data set [1] stood at 25.6 °C. In addition, the folding enthalpy in data set [2] was -12.3 kcal/mol.

Turning to GTTAACGAAAGTTTAAC ((((((....))).))), the Tm in data set [1] was found to be 34.6 °C. In addition, the folding enthalpy in data set [2] was -17 kcal/mol.

With GTTAACGGAAACGTCAAC (((.(((....))).))), the Tm in data set [1] turned out to be 34.2 °C. Moreover, the folding enthalpy in data set [2] is -15.2 kcal/mol.

As for GTTAAGCGAAAGCTGAAC (((.(((....))).))), the Tm in data set [1] was 48.2 °C. Also, the folding enthalpy in data set [2] is -23.2 kcal/mol.

Consider GTTAAGGGAAACCTTAAC (((((((....))))))), for which the Tm in data set [1] turned out to be 50.5 °C. Also, the folding enthalpy in data set [2] is -39.2 kcal/mol.

For the sequence GTTAAGGGAAACCTTGAC ((.((((....)))).)), the Tm in data set [1] came out at 37.4 °C. In data set [2], the folding enthalpy is -29.3 kcal/mol.

Turning to GTTAAGTCGAAAGACAAC (((..(((....)))))), the Tm in data set [1] was determined as 27.8 °C. Besides, the folding enthalpy in data set [2] is -13.4 kcal/mol.

GTTACCGAAAGGTAAAAC ((((((....)))..))): the Tm in data set [1] is 34.7 °C. For the same sequence, the folding enthalpy in data set [2] is -13.2 kcal/mol.

Turning to GTTACCGAAAGGTGAAAC ((((((....)))..))), the Tm in data set [1] stood at 27.5 °C. Further, the folding enthalpy in data set [2] is -9.44 kcal/mol.

Regarding GTTACCGAAAGGTTAAC ((((((....))).))), the Tm in data set [1] came to 41.9 °C. The folding enthalpy in data set [2] was -15.4 kcal/mol.

Take GTTACCGGAAACGGTGAC ((.((((....)))).)): the Tm in data set [1] amounted to 51.2 °C. For the same sequence, the folding enthalpy in data set [2] was -30.4 kcal/mol.

Turning to GTTACGACGAAAGTCAAC (((..(((....)))))), the Tm in data set [1] was 25.5 °C. Further, the folding enthalpy in data set [2] was -12.3 kcal/mol.

Consider GTTACGCGAAAGCGAAAC (((.(((....))).))), for which, in data set [1], the Tm turned out to be 51.1 °C. For the same sequence, in data set [2], the folding enthalpy is -23.5 kcal/mol.

As for GTTACTGGAAACGGTAAC (((((.(....).))))), the Tm in data set [1] stood at 43.9 °C. For the same sequence, the folding enthalpy in data set [2] is -32.2 kcal/mol.

For the sequence GTTAGACCGAAAGGTAAC (((..(((....)))))), the Tm in data set [1] was 30.2 °C. In data set [2], the folding enthalpy was -11.2 kcal/mol.

For the sequence GTTAGAGGAAACTCTAAC (((((((....))))))), in data set [1], the Tm worked out at 51.6 °C. Besides, the folding enthalpy in data set [2] is -39.7 kcal/mol.

For the sequence GTTAGAGGAAACTCTGAC ((.((((....)))).)), the Tm in data set [1] turned out to be 37.1 °C. In addition, the folding enthalpy in data set [2] was -31.4 kcal/mol.

Take GTTAGAGGAAACTTTAAC ((((.((....)).)))): in data set [1], the Tm is 27.5 °C. Also, the folding enthalpy in data set [2] was -15.5 kcal/mol.

GTTAGCACGAAAGTGAAC (((..(((....)))))): in data set [1], the Tm came out at 27 °C. The folding enthalpy in data set [2] was -11.6 kcal/mol.

In the case of GTTAGCGAAAGCTCTAAC ((((((....)))..))), in data set [1], the Tm came to 25.6 °C. Besides, the folding enthalpy in data set [2] is -8.83 kcal/mol.

Regarding GTTAGCGAAAGCTGAAC ((((((....))).))), the Tm in data set [1] came to 38.4 °C. Also, the folding enthalpy in data set [2] is -13.2 kcal/mol.

Take GTTAGCGAAAGCTTAAC ((((((....))).))): the Tm in data set [1] was determined as 42.8 °C. In addition, in data set [2], the folding enthalpy is -13.9 kcal/mol.

Take GTTAGGCCGAAAGGCAAC (((..(((....)))))): in data set [1], the Tm stood at 32.1 °C. For the same sequence, the folding enthalpy in data set [2] is -9.31 kcal/mol.
